Converted amounts (≈) assume the structure as drawn.
Columns and labels:
Mus musculus = experiment: In vivo inhibition of MPO in peritoneal lavage of zymosan-induced neutrophilic peritonitis BALB/c mouse model at 0.01 to 10 umol/kg, po administered 2 hrs prior to zymosan injection and measured after 2 hrs by chemiluminescence assay; assay type: functional, organism-based; settings: dose 0.01-10 µmol/kg, time 4.0 hrs, DDE = dose-dependent effect
How it was run: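 BALB/c mice given 10, 1, 0.1 or 0.01 µmol/kg orally 2 h before intraperitoneal zymosan. Peritoneal lavage collected 2 h later and peroxidase activity quantified by chemiluminescence; neutrophils dominate the infiltrate, so activity attributed to MPO.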

Cytochrome P450 2D6 = Cytochrome P450 2D6 (Homo sapiens, UniProt P10635); experiment: Inhibition of CYP2D6 (unknown origin) using coumarin as substrate preincubated with enzyme for 10 mins followed by NADPH addition and measured after 20 to 50 mins by fluorescence based method
physchem = settings: phosphate buffer, pH 7.4
[1] = Drug uptake in human hepatocytes assessed as covalent binding measured per mg protein; assay type: ADME, cell-based, Hepatocyte
How it was run: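 [14C]-labelled compound incubated with human hepatocytes; covalently bound radioactivity expressed as pmol per mg protein.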

[2] = target: Voltage-gated inwardly rectifying potassium channel KCNH2 (Homo sapiens, UniProt Q12809)
[3] = Oral bioavailability in Wistar Han rat measured up to 24 hrs by LC-MS/MS analysis; assay type: ADME, organism-based; settings: in vivo
[4] = Lipophilicity, log D of the compound; settings: octanol/water
[5] = Toxicity in female rat assessed as NOAEL by 6 months toxicology study; settings: in vivo, 4380 h
How it was run: (§1)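 Pivotal 6-month repeat-dose toxicology study in rats with daily dosing up to 125 mg/kg/day. Males and females were assessed separately, and a NOAEL was assigned for each sex.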

Cytochrome P450 3A4 = Cytochrome P450 3A4 (Homo sapiens, UniProt P08684)
Cytochrome P450 2C9 = Cytochrome P450 2C9 (Homo sapiens, UniProt P11712); experiment: Inhibition of human recombinant CYP2C9 using coumarin as substrate preincubated with enzyme for 10 mins followed by NADPH addition and measured after 20 to 50 mins by fluorescence based method
Cytochrome P450 1A2 = target: T1, Cytochrome P450 1A2 (Homo sapiens, UniProt P05177); experiment: Inhibition of human recombinant CYP1A2 using coumarin as substrate preincubated with enzyme for 10 mins followed by NADPH addition and measured after 20 to 50 mins by fluorescence based method
T1 sequence (P05177 whole entry): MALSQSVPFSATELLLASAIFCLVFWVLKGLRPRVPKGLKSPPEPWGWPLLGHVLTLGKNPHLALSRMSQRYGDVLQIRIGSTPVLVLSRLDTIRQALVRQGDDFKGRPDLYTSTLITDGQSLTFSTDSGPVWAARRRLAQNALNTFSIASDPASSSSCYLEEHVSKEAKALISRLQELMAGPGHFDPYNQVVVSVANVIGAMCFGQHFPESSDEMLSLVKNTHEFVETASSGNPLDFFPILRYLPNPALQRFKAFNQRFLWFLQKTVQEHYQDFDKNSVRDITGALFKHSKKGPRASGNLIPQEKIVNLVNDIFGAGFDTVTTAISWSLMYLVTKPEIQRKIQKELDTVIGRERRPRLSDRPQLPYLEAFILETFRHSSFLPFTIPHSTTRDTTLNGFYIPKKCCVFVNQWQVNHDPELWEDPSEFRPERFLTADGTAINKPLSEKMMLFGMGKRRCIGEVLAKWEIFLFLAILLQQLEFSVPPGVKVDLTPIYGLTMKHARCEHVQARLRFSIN

[6] = Apparent permeability of the compound across apical to basolateral side in human Caco-2 cells at 10 uM by LC-MS/MS analysis
[7] = Toxicity in male rat assessed as NOAEL by 6 months toxicology study; settings: in vivo, 4380 h; how it was run: as §1
[8] = Toxicity in dog assessed as body weight by 9 months toxicology study; set-up: species or system Canis lupus familiaris; settings: in vivo, 6570 h
How it was run: (§2)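 Pivotal 9-month repeat-dose toxicology study in dogs at doses up to 100 mg/kg/day, with food consumption, body weight and pathology monitored.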

[9] = Toxicity in rat bone marrow by micronucleus test
[10] = Toxicity in dog assessed as food intake by 9 months toxicology study; set-up: species or system Canis lupus familiaris; settings: in vivo, 6570 h; how it was run: as §2
Cytochrome P450 2C19 = Cytochrome P450 2C19 (Homo sapiens, UniProt P33261); experiment: Inhibition of human recombinant CYP2C19 using coumarin as substrate preincubated with enzyme for 10 mins followed by NADPH addition and measured after 20 to 50 mins by fluorescence based method
[11] = Oral bioavailability in Beagle dog measured up to 24 hrs by LC-MS/MS analysis; assay type: ADME, organism-based, Canis lupus familiaris; settings: in vivo
[12] = Toxicity in dog assessed as NOAEL by 9 months toxicology study; set-up: species or system Canis lupus familiaris; settings: in vivo, 6570 h
How it was run: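 Pivotal 9-month repeat-dose toxicology study in dogs with daily dosing up to 100 mg/kg/day. Endpoints included food consumption, body weight and pathology. The NOAEL was assigned from these findings.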

Sequence of Cytochrome P450 3A4 (P08684 whole entry): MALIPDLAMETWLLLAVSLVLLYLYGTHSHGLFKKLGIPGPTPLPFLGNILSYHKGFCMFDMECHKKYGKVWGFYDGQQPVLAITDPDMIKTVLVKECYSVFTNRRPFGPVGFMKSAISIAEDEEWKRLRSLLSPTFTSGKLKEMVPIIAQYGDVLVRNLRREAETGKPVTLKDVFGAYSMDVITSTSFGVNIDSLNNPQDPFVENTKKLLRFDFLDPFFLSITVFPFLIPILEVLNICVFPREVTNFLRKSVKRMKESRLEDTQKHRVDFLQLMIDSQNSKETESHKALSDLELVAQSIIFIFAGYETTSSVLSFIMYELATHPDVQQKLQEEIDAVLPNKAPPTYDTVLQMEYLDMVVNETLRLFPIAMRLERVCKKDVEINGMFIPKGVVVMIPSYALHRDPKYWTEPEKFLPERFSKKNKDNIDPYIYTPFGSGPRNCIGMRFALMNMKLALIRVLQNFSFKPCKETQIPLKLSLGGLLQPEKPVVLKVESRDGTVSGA
Sequence of Cytochrome P450 2D6 (P10635 whole entry): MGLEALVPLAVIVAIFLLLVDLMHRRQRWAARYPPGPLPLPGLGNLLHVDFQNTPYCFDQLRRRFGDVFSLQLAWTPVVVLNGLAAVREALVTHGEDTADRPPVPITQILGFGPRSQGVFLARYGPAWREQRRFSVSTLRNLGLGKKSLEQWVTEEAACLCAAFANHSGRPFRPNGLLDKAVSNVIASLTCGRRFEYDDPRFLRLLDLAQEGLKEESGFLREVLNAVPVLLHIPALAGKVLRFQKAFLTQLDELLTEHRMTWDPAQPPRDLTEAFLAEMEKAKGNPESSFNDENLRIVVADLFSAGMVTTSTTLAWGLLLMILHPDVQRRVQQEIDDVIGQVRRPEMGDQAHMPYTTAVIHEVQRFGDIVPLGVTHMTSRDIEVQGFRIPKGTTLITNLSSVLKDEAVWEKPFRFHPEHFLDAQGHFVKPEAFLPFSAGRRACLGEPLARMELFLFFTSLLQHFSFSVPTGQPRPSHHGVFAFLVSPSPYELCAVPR
Sequence of Cytochrome P450 2C19 (P33261 whole entry): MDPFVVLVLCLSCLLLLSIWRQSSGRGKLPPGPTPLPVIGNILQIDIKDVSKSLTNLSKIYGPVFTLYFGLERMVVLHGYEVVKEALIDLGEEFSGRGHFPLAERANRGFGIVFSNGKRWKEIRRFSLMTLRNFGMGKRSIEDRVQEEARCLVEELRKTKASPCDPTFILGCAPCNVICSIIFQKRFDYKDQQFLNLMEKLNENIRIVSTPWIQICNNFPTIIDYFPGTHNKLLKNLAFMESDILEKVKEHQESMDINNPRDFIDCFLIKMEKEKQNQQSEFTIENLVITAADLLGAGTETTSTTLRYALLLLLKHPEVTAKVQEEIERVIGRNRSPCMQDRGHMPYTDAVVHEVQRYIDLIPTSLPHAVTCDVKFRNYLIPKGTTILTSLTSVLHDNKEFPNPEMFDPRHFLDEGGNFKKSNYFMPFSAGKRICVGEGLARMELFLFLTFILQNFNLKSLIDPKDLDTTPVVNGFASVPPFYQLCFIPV
Sequence of Voltage-gated inwardly rectifying potassium channel KCNH2 (Q12809 whole entry): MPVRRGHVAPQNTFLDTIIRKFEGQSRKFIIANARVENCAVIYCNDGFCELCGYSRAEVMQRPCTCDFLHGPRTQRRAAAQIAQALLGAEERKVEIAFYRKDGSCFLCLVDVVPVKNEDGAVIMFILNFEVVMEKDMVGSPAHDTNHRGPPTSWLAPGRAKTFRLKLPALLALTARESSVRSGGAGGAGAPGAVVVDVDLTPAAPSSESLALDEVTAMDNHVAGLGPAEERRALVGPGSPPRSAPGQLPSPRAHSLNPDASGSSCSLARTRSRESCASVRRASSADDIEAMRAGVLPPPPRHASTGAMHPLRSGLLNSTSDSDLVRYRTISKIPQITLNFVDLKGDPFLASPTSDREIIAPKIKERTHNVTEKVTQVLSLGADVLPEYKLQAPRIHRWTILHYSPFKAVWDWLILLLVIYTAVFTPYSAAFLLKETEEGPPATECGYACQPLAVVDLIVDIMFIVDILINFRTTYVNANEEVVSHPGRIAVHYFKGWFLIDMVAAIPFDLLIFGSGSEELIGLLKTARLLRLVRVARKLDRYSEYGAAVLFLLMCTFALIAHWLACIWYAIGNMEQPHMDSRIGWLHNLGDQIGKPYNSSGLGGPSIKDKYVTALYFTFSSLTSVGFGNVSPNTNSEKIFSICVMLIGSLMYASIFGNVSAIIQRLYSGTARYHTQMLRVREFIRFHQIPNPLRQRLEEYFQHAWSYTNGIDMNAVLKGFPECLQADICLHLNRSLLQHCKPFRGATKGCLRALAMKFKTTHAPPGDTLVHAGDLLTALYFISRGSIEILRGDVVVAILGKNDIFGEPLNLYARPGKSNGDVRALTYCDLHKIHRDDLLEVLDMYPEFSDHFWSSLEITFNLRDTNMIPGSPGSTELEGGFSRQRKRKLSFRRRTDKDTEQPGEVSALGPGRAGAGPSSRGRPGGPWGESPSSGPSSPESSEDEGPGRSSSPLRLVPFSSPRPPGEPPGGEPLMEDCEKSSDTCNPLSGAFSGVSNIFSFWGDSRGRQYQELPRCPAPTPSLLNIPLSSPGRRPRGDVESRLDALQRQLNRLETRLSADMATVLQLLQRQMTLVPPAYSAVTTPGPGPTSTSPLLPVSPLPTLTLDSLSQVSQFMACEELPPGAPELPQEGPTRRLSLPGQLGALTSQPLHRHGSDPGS
Sequence of Cytochrome P450 2C9 (P11712 whole entry): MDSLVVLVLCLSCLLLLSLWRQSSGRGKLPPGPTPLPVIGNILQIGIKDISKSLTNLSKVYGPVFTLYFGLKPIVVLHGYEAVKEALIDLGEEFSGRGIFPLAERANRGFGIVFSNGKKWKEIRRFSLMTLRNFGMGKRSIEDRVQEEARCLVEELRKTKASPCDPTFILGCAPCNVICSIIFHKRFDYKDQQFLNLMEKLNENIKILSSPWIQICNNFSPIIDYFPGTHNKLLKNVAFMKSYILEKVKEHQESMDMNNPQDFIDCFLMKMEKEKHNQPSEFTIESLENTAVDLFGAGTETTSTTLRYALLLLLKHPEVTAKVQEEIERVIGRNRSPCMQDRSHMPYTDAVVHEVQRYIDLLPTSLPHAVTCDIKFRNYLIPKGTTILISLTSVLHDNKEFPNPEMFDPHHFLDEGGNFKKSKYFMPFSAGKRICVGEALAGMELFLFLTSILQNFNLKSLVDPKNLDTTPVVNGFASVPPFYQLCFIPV

C[C@@H](N)c1cc(Cl)ccc1Cn1c(=S)[nH]c(=O)c2[nH]ccc21
inhibition (Mus musculus): Dde | IC50 (Cytochrome P450 2D6): > 30 µM | solubility thermodynamic at 18 h (physchem): 270 µM (≈ 90.4 µg/mL) | Drug uptake [1]: 56 pmol | IC50 [2]: 21 µM | bioavailability [3]: 61% | logD [4]: 1.2 | NOAEL [5]: 125 mg/kg/day | IC50 (Cytochrome P450 3A4): 6 µM | IC50 (Cytochrome P450 2C9): > 30 µM | IC50 (Cytochrome P450 1A2): > 30 µM | Papp A→B at 10 µM [6]: 11 ×10⁻⁶ cm/s | NOAEL [7]: 125 mg/kg/day | Activity [8]: Non-Toxic | Activity [9]: Non-Toxic | Activity [10]: Non-Toxic | IC50 (Cytochrome P450 2C19): > 30 µM | bioavailability [11]: 52% | NOAEL [12]: 100 mg/kg/day
